Values joined by “and” are separate entries in the source; they are usually repeats but may differ in a detail not shown here. Equal entries are not always repeated. Values belong to the compound of their own block, whether it stands above or below them.
What was measured:
Rattus norvegicus [1] = assay: Inhibition of total cholesterol in normolipidemic rats after 6 hr of 5 mg/kg oral dosing; assay type: functional
Outline: (§1)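 Overnight-fasted normolipidemic rats received a single oral dose in cornstarch vehicle. Blood was drawn at 2, 6 and 24 h post-dose and assayed for triglycerides and total cholesterol, with free access to food after the 6 h sample. Value is mean percent inhibition versus a separate vehicle-treated group, unpaired t test p < 0.05, NS = no significant change, N = 6.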

Rattus norvegicus [2] = assay: Inhibition of plasma triglycerides in normolipidemic rats after 2 hr of 10 mg/kg oral dosing; assay type: functional; outline: as §1
[3] = biological target: T1, Microsomal triglyceride transfer protein large subunit (Homo sapiens, UniProt P55157); assay: In vitro inhibitory activity against MTP using MTP transfer assay
T1 sequence (P55157 whole entry): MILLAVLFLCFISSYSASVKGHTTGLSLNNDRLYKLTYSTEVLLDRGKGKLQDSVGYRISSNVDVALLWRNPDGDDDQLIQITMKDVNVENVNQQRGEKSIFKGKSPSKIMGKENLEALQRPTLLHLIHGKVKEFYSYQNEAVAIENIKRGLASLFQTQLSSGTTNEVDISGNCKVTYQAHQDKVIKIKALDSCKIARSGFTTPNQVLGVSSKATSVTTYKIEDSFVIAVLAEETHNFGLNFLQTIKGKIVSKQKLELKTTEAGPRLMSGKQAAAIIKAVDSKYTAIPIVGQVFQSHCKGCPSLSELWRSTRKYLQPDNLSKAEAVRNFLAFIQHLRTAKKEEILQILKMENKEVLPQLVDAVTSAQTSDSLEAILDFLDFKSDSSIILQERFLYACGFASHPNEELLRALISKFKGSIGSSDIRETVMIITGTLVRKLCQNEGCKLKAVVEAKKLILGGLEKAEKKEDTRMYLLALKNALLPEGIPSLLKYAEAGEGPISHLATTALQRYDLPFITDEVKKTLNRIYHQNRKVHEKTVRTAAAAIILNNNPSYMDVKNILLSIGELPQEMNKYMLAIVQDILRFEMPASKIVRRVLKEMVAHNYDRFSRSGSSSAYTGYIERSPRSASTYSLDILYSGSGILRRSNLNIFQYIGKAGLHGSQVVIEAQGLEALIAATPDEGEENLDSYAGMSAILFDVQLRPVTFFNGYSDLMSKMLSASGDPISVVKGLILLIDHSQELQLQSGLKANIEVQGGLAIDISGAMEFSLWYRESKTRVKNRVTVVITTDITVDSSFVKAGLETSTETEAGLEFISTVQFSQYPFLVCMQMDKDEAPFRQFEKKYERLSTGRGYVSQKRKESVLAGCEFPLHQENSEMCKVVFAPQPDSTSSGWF

Rattus norvegicus [4] = assay: Inhibition of total cholesterol in normolipidemic rats after 2 h of 5 mg/kg oral dosing; assay type: functional; outline: as §1
Rattus norvegicus [5] = assay: Inhibition of plasma triglycerides in normolipidemic rats after 2 hr of 50 mg/kg oral dosing; assay type: functional; outline: as §1
Canis familiaris [6] = assay: Inhibition of plasma total cholesterol in the normolipidemic dogs after day 4 of oral administration of 5 mg/kg/day; assay type: functional, Canis lupus familiaris
Outline: (§2)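 Normolipidemic dogs dosed once daily for 4 days by oral gavage, compound suspended in cornstarch vehicle. Plasma sampled 24 h after dosing on days 0, 2, 3 and 4, assayed for triglycerides and total cholesterol (mg/dL). Mean percent inhibition versus day-0 level is given for treated dogs; n = 6 per group; significance by one-way ANOVA, p < 0.05.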

Rattus norvegicus [7] = assay: Inhibition of plasma triglycerides in normolipidemic rats after 6 hr of 10 mg/kg oral dosing; assay type: functional; outline: as §1
Canis familiaris [8] = assay: Inhibition of plasma total triglycerides in the normolipidemic dogs after day 2 of oral administration of 5 mg/kg/day.; assay type: functional, Canis lupus familiaris; outline: as §2
Rattus norvegicus [9] = assay: Inhibition of total cholesterol in normolipidemic rats after 24 hr of 10 mg/kg oral dosing; no significant change; assay type: functional, organism-based; parameters: dose 10 mg/kg; outline: as §1
Canis familiaris [10] = assay: Inhibition of plasma total cholesterol in the normolipidemic dogs after day 3 of oral administration of 5 mg/kg/day.; assay type: functional, Canis lupus familiaris; outline: as §2
Rattus norvegicus [11] = assay: Inhibition of total cholesterol in normolipidemic rats after 6 hr of 10 mg/kg oral dosing; assay type: functional; outline: as §1
Canis familiaris [12] = assay: Inhibition of plasma total cholesterol in the normolipidemic dogs after day 0 of oral administration of 5 mg/kg/day.; assay type: functional, Canis lupus familiaris; outline: as §2
Rattus norvegicus [13] = assay: Inhibition of plasma triglycerides in normolipidemic rats after 24 hr of 10 mg/kg oral dosing; no significant change; assay type: functional, organism-based; parameters: dose 10 mg/kg; outline: as §1
Canis familiaris [14] = assay: Inhibition of plasma total triglycerides in the normolipidemic dogs after day 4 of oral administration of 5 mg/kg/day; assay type: functional, Canis lupus familiaris
Canis familiaris [15] = assay: Inhibition of plasma total cholesterol in the normolipidemic dogs after day 2 of oral administration of 5 mg/kg/ day.; assay type: functional, Canis lupus familiaris; outline: as §2
Rattus norvegicus [16] = assay: Inhibition of total cholesterol in normolipidemic rats after 2 hr of 10 mg/kg oral dosing; assay type: functional; outline: as §1
Rattus norvegicus [17] = assay: Inhibition of plasma triglycerides in normolipidemic rats after 24 hr of 50 mg/kg oral dosing; assay type: functional; outline: as §1
Canis familiaris [18] = assay: Inhibition of plasma total triglycerides in the normolipidemic dogs after day 3 of oral administration of 5 mg/kg/day.; assay type: functional, Canis lupus familiaris
Rattus norvegicus [19] = assay: Inhibition of plasma triglycerides in normolipidemic rats after 6 hr of 50 mg/kg oral dosing; assay type: functional; outline: as §1
Canis familiaris [20] = assay: Inhibition of plasma total triglycerides in the normolipidemic dogs after day 0 of oral administration of 5 mg/kg/day.; assay type: functional, Canis lupus familiaris; outline: as §2
Rattus norvegicus [21] = assay: Inhibition of total cholesterol in normolipidemic rats after 24 hr of 5 mg/kg oral dosing; no significant change; assay type: functional, organism-based; parameters: dose 5 mg/kg; outline: as §1
Rattus norvegicus [22] = assay: Inhibition of plasma triglycerides in normolipidemic rats after 24 hr of 5 mg/kg oral dosing; no significant change; assay type: functional, organism-based; parameters: dose 5 mg/kg; outline: as §1
Rattus norvegicus [23] = assay: Inhibition of total cholesterol in normolipidemic rats after 2 hr of 50 mg/kg oral dosing; assay type: functional; outline: as §1
Rattus norvegicus [24] = assay: Inhibition of plasma triglycerides in normolipidemic rats after 2 hr of 5 mg/kg oral dosing; assay type: functional; outline: as §1
Rattus norvegicus [25] = assay: Inhibition of total cholesterol in normolipidemic rats after 24 hr of 50 mg/kg oral dosing; no significant change; assay type: functional, organism-based; parameters: dose 50 mg/kg; outline: as §1
Rattus norvegicus [26] = assay: Inhibition of plasma triglycerides in normolipidemic rats after 24 h of 50 mg/kg oral dosing; no significant change; assay type: functional, organism-based; parameters: dose 50 mg/kg; outline: as §1
Rattus norvegicus [27] = assay: Inhibition of plasma triglycerides in normolipidemic rats after 6 h of 5 mg/kg oral dosing; assay type: functional; outline: as §1
Rattus norvegicus [28] = assay: Inhibition of total cholesterol in normolipidemic rats after 6 hr of 50 mg/kg oral dosing; assay type: functional; outline: as §1
[29] = biological target: Apolipoprotein B-100 (Homo sapiens) (UniProt P04114); assay: Inhibition of apolipoprotein B (apoB) secreted by human hepatoma cells (Hep G2) at 100 nM
Rattus norvegicus [30] = assay: Inhibition of total cholesterol in normolipidemic rats after 6 h of […] mg/kg oral dosing; no significant change; assay type: functional, organism-based; parameters: dose 50 mg/kg
Rattus norvegicus [31] = assay: Inhibition of plasma triglycerides in normolipidemic rats after 6 h of […] mg/kg oral dosing; no significant change; assay type: functional, organism-based; parameters: dose 50 mg/kg
Rattus norvegicus [32] = assay: Inhibition of plasma triglycerides in normolipidemic rats after 24 hr of 50 mg/kg oral dosing; No significant change; assay type: functional, organism-based; parameters: dose 50 mg/kg; outline: as §1
Rattus norvegicus [33] = assay: Inhibition of total cholesterol in normolipidemic rats after 2 hr of 50 mg/kg oral dosing; no significant change; assay type: functional, organism-based; parameters: dose 50 mg/kg; outline: as §1
Rattus norvegicus [34] = assay: Inhibition of plasma triglycerides in normolipidemic rats after 2 hr of 50 mg/kg oral dosing; no significant change; assay type: functional, organism-based; parameters: dose 50 mg/kg; outline: as §1
Rattus norvegicus [35] = assay: Inhibition of total cholesterol in normolipidemic rats after 24 hr of 50 mg/kg oral dosing; assay type: functional, organism-based; parameters: dose 50 mg/kg; outline: as §1

Sequence of Apolipoprotein B-100 (Homo sapiens) (P04114 whole entry): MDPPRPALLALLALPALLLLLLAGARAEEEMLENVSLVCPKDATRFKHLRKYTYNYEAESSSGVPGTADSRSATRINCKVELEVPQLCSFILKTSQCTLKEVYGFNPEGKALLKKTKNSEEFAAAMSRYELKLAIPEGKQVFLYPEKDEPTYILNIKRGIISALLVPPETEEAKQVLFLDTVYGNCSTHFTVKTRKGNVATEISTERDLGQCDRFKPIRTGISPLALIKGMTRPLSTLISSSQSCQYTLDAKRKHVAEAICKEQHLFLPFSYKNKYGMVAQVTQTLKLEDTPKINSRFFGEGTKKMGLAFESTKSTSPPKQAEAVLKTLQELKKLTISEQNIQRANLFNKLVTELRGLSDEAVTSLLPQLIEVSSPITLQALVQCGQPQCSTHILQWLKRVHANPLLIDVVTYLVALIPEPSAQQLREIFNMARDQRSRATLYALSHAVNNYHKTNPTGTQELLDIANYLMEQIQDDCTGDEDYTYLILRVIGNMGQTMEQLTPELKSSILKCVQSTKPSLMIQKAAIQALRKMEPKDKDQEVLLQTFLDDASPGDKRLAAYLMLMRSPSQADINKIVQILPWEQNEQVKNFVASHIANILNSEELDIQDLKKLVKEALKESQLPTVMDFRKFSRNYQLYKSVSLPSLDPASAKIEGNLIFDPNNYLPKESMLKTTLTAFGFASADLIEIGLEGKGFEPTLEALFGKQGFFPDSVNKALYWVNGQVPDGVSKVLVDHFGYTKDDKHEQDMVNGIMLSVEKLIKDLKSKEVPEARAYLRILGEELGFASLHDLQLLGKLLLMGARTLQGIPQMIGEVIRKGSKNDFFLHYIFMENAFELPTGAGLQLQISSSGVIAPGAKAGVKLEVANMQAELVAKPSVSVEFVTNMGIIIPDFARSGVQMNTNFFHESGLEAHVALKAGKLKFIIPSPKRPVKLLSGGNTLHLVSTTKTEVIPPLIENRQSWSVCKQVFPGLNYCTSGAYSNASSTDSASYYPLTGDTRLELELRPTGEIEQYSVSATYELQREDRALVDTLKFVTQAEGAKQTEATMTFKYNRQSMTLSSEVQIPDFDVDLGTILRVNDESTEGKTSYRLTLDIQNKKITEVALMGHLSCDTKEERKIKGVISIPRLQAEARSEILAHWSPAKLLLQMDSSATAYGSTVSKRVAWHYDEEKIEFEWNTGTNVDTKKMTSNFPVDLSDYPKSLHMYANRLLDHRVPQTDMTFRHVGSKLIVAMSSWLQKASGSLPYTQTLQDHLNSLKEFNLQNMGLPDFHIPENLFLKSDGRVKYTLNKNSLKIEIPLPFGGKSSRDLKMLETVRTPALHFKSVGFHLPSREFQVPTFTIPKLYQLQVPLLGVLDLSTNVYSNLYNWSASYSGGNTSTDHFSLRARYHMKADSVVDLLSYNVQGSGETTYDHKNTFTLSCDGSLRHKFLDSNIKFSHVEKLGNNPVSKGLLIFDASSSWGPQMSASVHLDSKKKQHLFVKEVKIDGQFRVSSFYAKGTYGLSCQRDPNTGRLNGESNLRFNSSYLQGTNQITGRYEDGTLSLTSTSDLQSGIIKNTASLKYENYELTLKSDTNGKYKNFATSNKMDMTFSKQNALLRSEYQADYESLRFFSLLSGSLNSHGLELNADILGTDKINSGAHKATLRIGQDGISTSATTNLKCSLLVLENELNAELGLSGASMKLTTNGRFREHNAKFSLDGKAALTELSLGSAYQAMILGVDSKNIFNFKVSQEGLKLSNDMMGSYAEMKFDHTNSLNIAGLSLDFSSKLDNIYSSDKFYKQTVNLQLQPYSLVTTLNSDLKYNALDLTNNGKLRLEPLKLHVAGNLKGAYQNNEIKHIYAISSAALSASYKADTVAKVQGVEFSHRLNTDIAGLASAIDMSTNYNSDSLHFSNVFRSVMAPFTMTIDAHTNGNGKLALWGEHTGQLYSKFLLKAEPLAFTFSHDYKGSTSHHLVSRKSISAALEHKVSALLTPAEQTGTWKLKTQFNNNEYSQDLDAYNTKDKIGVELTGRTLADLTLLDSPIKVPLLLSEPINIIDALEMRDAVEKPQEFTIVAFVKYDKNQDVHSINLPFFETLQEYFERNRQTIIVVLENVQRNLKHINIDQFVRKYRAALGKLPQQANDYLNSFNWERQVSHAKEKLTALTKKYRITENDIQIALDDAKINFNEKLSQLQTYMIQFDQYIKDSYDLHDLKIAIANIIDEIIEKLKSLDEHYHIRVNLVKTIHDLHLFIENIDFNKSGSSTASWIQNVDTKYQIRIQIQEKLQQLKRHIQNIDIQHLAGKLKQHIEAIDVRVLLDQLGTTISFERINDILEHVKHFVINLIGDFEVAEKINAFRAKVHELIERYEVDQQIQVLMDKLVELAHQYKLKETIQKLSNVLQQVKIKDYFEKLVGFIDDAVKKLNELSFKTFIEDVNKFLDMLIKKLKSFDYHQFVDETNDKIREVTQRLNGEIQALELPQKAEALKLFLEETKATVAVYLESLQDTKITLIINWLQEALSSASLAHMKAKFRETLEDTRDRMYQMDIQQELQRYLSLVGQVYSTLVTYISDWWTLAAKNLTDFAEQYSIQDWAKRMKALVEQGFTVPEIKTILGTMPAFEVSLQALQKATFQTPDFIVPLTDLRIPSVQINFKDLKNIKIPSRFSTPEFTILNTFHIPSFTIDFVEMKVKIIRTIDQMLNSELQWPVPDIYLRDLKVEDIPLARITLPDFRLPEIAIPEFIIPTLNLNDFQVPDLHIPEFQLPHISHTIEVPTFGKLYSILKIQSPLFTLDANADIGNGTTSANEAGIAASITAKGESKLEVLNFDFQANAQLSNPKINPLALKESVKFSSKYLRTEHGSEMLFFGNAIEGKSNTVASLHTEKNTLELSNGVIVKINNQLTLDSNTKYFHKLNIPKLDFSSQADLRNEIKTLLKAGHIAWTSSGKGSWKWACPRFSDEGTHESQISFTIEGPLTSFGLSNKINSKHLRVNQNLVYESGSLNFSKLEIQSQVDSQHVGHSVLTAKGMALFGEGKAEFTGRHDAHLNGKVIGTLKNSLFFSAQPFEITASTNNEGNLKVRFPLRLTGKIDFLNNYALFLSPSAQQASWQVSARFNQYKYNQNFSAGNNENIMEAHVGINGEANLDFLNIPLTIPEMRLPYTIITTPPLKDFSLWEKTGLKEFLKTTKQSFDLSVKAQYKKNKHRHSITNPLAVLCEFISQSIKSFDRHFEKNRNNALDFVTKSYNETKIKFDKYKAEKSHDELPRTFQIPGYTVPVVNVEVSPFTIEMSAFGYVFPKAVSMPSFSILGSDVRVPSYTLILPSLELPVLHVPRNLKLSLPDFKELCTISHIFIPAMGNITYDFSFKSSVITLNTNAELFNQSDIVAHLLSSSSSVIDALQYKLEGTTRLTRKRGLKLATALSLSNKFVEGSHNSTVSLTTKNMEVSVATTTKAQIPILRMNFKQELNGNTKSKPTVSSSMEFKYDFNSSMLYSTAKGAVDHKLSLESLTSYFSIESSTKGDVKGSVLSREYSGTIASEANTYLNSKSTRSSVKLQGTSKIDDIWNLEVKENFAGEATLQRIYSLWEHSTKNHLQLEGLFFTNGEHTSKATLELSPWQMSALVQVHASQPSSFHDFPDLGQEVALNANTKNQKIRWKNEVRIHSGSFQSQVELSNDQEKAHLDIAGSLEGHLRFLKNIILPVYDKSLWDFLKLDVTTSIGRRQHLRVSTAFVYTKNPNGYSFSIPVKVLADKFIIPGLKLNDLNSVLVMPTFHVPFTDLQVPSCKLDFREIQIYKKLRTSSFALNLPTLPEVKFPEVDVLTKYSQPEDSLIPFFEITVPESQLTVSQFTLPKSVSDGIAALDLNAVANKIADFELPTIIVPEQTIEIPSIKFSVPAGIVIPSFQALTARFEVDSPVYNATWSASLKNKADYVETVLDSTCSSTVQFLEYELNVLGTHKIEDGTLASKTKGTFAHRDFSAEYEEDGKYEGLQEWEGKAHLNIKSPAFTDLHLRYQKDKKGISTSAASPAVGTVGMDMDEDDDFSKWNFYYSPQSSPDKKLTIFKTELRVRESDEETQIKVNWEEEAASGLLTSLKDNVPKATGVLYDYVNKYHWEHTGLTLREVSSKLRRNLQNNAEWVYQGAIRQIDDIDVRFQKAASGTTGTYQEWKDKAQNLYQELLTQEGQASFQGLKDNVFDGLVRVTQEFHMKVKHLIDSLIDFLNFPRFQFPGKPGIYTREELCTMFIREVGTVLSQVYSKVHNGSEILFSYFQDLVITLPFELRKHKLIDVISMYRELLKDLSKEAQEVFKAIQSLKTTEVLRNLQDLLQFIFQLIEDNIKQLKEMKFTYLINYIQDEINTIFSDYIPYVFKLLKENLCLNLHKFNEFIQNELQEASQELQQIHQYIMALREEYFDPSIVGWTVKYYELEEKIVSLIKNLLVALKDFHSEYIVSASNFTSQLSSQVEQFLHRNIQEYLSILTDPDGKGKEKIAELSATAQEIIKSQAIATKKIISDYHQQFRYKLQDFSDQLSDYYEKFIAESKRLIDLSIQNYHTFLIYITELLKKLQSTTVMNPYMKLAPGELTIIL

Structure (SMILES): Cc1cccc(C(=O)Nc2ccc3c(c2)C[C@H](NS(=O)(=O)c2cccs2)C3)c1-c1ccc(C(F)(F)F)cc1
Reduction (Rattus norvegicus [1]; 5 mg/kg): 50% and 34%
Reduction (Rattus norvegicus [2]): 83%
IC50 [3]: 0.05 µM
Reduction (Rattus norvegicus [4]; 5 mg/kg): 25% and 23%
Reduction (Rattus norvegicus [5]; 50 mg/kg): 88% and 83%
Lipid level (Canis familiaris [6]): <70 mg/dL
Reduction (Rattus norvegicus [7]): 56%
Lipid level (Canis familiaris [8]): <24 mg/dL
NS (Rattus norvegicus [9]): no significant change
Lipid level (Canis familiaris [10]): <72 mg/dL
Reduction (Rattus norvegicus [11]): 39%
Lipid level (Canis familiaris [12]): 120 mg/dL
NS (Rattus norvegicus [13]): no significant change
Lipid level (Canis familiaris [14]): <20 mg/dL
Lipid level (Canis familiaris [15]): <81 mg/dL
Reduction (Rattus norvegicus [16]): 26%
Reduction (Rattus norvegicus [17]): 76%
Lipid level (Canis familiaris [18]): <24 mg/dL
Reduction (Rattus norvegicus [19]; 50 mg/kg): 83% and 56%
Lipid level (Canis familiaris [20]): 31 mg/dL
NS (Rattus norvegicus [21]): no significant change

Structure (SMILES): Cc1cccc(C(=O)Nc2ccc3c(c2)C[C@H](NCc2ccccn2)C3)c1-c1ccc(C(F)(F)F)cc1
IC50 [3]: 0.41 µM
inhibition [29]: 30%

Structure (SMILES): COC(=O)NCCC1Cc2ccc(NC(=O)c3cccc(C)c3-c3ccc(C(F)(F)F)cc3)cc2C1 (stereo not given)
NS (Rattus norvegicus [30]): no significant change
IC50 [3]: 0.07 µM
NS (Rattus norvegicus [31]): no significant change
NS (Rattus norvegicus [35]): no significant change
NS (Rattus norvegicus [33]): no significant change
NS (Rattus norvegicus [26]): no significant change
NS (Rattus norvegicus [34]): no significant change

More lines, main results first:

IC50 [3]: 0.07 µM
Structure (SMILES): COC(=O)N[C@@H]1Cc2ccc(NC(=O)c3cccc(C)c3-c3ccc(C(F)(F)F)cc3)cc2C1
Reduction (Rattus norvegicus [1]): 45%
NS (Rattus norvegicus [22]): no significant change
Reduction (Rattus norvegicus [23]): 27%
Reduction (Rattus norvegicus [4]): 33%
Reduction (Rattus norvegicus [24]): 85%
Reduction (Rattus norvegicus [5]): 78%
NS (Rattus norvegicus [25]): no significant change
NS (Rattus norvegicus [26]): no significant change
Reduction (Rattus norvegicus [19]): 74%
Reduction (Rattus norvegicus [27]): 71%
Reduction (Rattus norvegicus [28]): 43%
NS (Rattus norvegicus [21]): no significant change

IC50 [3]: 0.17 µM
Structure (SMILES): COC(=O)N[C@H]1Cc2ccc(NC(=O)c3cc(C)ccc3-c3ccc(C(F)(F)F)cc3)cc2C1
NS (Rattus norvegicus [30]): no significant change
NS (Rattus norvegicus [31]): no significant change
NS (Rattus norvegicus [32]): no significant change
NS (Rattus norvegicus [25]): no significant change
NS (Rattus norvegicus [33]): no significant change
NS (Rattus norvegicus [34]): no significant change

— ChEMBL document CHEMBL1134325, “Diaminoindanes as microsomal triglyceride transfer protein inhibitors” (J Med Chem, 2001)
